From ChEMBL document CHEMBL3751740, “New MKLP-2 inhibitors in the paprotrain series: Design, synthesis and biological evaluations” (Bioorg Med Chem, 2016) come the findings set out here.

Experiment [1] has as its target T1, Kinesin-like protein KIF11 (Homo sapiens) (UniProt P52732).
T1 sequence (whole entry): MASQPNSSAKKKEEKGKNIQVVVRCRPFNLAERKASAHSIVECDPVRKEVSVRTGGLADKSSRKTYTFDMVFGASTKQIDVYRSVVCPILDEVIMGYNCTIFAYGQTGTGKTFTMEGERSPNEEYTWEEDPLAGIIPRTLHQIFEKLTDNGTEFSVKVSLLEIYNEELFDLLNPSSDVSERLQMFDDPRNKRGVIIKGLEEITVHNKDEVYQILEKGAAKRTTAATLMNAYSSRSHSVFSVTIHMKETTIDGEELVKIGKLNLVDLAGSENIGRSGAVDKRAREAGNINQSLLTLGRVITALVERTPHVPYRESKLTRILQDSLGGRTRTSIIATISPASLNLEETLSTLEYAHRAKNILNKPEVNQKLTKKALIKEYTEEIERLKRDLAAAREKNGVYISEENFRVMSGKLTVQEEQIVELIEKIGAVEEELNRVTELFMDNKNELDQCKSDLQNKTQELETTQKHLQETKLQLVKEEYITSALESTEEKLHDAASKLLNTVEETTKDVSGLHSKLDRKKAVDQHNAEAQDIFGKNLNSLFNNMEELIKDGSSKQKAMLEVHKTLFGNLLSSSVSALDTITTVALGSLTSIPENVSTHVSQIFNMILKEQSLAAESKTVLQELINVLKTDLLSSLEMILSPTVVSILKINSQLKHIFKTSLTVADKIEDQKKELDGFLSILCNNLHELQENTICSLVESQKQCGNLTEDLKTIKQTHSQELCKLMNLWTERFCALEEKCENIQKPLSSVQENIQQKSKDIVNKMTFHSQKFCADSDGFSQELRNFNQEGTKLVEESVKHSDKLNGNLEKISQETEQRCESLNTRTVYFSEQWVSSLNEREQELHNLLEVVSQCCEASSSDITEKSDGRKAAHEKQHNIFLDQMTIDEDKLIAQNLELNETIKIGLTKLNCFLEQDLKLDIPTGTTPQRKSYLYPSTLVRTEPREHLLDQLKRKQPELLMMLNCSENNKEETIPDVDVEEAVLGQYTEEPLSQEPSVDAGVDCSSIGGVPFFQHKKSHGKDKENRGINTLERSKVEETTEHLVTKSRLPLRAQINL
The experiment is described as follows: Inhibition of porcine brain microtubule-stimulated human recombinant GST-tagged Eg5 ATPase activity at 1 mM by microplate reader in presence of Mg2+ ATP relative to control. The gist of the method:
(§1)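 Motor domain at 15 µM final, in 7.5 mM PIPES-NaOH pH 7.0 with […], 10 µM Taxol, ELIPA 1 and 2 reagents and 1.25 mg/mL microtubules. AMP-PNP, a slowly hydrolysable ATP analog and general ATPase inhibitor, tested at 1 mM. Reaction started with 1 mM Mg2+ATP at 22 °C and read kinetically at 360 nm. Run in triplicate.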

Experiment [2] has as its target T2, Kinesin-1 heavy chain (Homo sapiens) (UniProt P33176).
T2 sequence (whole entry): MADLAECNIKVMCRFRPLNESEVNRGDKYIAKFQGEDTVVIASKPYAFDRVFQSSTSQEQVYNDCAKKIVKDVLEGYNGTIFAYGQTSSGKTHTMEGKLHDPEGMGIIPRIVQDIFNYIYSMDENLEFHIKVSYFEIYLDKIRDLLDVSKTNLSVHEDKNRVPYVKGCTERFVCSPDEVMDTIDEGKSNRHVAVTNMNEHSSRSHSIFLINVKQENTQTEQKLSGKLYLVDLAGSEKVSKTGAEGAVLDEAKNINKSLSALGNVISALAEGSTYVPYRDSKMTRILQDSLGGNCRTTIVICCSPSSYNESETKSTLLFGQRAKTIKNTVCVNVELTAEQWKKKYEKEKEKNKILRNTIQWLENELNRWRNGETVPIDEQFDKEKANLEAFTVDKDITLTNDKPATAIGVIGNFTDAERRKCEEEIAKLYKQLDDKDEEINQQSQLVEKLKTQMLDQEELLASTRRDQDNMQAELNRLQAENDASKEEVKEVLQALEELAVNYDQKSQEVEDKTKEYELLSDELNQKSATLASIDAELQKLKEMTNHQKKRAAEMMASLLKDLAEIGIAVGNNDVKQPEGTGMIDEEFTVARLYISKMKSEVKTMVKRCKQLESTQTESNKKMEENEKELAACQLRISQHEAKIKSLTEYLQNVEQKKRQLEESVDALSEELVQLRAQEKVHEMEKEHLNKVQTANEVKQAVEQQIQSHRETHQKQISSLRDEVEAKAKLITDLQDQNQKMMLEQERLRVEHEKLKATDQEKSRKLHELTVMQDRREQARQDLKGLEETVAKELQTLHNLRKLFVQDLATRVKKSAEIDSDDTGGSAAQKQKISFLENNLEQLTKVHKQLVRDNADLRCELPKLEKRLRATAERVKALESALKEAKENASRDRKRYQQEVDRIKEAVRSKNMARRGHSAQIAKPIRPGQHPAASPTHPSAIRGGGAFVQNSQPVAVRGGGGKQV
The experiment is described as follows: Inhibition of porcine brain microtubule-stimulated human recombinant GST-tagged Kif5B ATPase activity at 1 mM by microplate reader in presence of Mg2+ ATP relative to control. A digest of the protocol:
as §1

Some results are limits rather than exact numbers.

In general, inhibition refers to the drop in the measured response relative to a control, in per cent. With `Nc1ncnc2c1ncn2[C@@H]1O[C@H](COP(=O)(O)OP(=O)(O)NP(=O)(O)O)[C@@H](O)[C@H]1O`, the inhibition in experiment [1] and in experiment [2] was more than 30% each time.
